According to ChEMBL document CHEMBL1157968, “Chemical and cytotoxic constituents from the leaves of Cinnamomum kotoense” (2006):

Assays:
Assay type in all cases: functional
HeLa [1] = test: Induction of apoptosis in human HeLa cells assessed as number of cells with decreased mitochondrial membrane potential at 100 uM after 6 hrs by measuring rhodamine 123 fluorescence intensity; parameters: scale not given: the % may be the effect or the level left
Outline: (§1)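 Cells in DMEM/10% FCS, medium renewed at 80% confluence, then 100 µM agent (0.1% DMSO final) for 1–24 h. Stained with 5 µM rhodamine 123 for 30 min in the dark, washed, trypsinized and resuspended in PBS; flow cytometry, percentage of cells with weak rhodamine 123 staining (reduced ΔΨm); at least three experiments, representative shown.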

HeLa [2] = test: Cell cycle arrest in human HeLa cells pretreated with 5 uM cyclosporin A for 1 hr assessed as G1 phase accumulation at 100 uM after 24 hrs by FACS
Outline: (§2)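 HeLa cells pretreated for 1 h with the listed agent (10 mM GSH ethyl ester, 10 µM dexamethasone, 10 µM pifithrin, 100 µM Boc-Asp(OMe)-fmk or 5 µM cyclosporin A), then given 100 µM compound for 24 h. Cells fixed in PBS-MeOH, stained with PI/RNase and analysed by flow cytometry for DNA content. At least three experiments, one representative shown.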

HeLa [3] = test: Cell cycle arrest in human HeLa cells pretreated with 10 uM Dexamethasone for 1 hr assessed as subG1 phase accumulation at 100 uM after 24 hrs by FACS; outline: as §2
HeLa [4] = test: Cell cycle arrest in human HeLa cells assessed as subG1 phase accumulation at 50 uM after 24 hrs by FACS
Outline: (§3)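 HeLa cells seeded 5 × 10^5 per dish 48 h ahead in DMEM with 10% FCS, then exposed to compound for 24 h (DMSO 0.1% final). Adherent and floating cells pooled, fixed in PBS-MeOH (1:2) at 4 °C for at least 18 h, and stained with PI (50 µg/mL) plus RNase A for 30 min at room temperature. Flow cytometry at 488 nm excitation, doublets gated out; phase percentages taken from DNA histograms.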

HeLa [5] = test: Cell cycle arrest in human HeLa cells pretreated with 5 uM cyclosporin A for 1 hr assessed as subG1 phase accumulation at 100 uM after 24 hrs by FACS; outline: as §2
HeLa [6] = test: Cell cycle arrest in human HeLa cells pretreated with 10 uM pifithrin-alpha for 1 hr assessed as G1 phase accumulation at 100 uM after 24 hrs by FACS; outline: as §2
HeLa [7] = test: Induction of apoptosis in human HeLa cells assessed as increase caspase 3/7 activities at 100 uM after 6 hrs by FACS relative to control
Outline: (§4)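 After 3–24 h exposure at 100 µM, HeLa cells were trypsinized. 1 × 10^6 cells in DMEM were mixed 1:1 with Z-DEVD-R110 substrate reagent and incubated 1 h at 37 °C, then washed. Released R110 read per cell by flow cytometry (ex 488/em 520 nm) and expressed as fold over untreated cells. At least three runs.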

HeLa [8] = test: Induction of apoptosis in human HeLa cells assessed as number of cells with decreased mitochondrial membrane potential at 100 uM after 9 hrs by measuring rhodamine 123 fluorescence intensity; parameters: scale not given: the % may be the effect or the level left; outline: as §1
HeLa [9] = test: Cell cycle arrest in human HeLa cells pretreated with 100 uM Boc-Asp(OMe)-fmk for 1 hr assessed as G2/M phase accumulation at 100 uM after 24 hrs by FACS; outline: as §2
HeLa [10] = test: Cell cycle arrest in human HeLa cells pretreated with 10 uM pifithrin-alpha for 1 hr assessed as subG1 phase accumulation at 100 uM after 24 hrs by FACS; outline: as §2
HeLa [11] = test: Cell cycle arrest in human HeLa cells pretreated with 10 uM Dexamethasone for 1 hr assessed as S phase accumulation at 100 uM after 24 hrs by FACS; outline: as §2
HeLa [12] = test: Cell cycle arrest in human HeLa cells pretreated with 5 uM cyclosporin A for 1 hr assessed as S phase accumulation at 100 uM after 24 hrs by FACS; outline: as §2
HeLa [13] = test: Induction of apoptosis in human HeLa cells assessed as increase in intracellular nitric oxide level at 100 uM after 1 hr by FACS relative to untreated control
Outline: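 HeLa cells at 80% confluence were exposed to 100 µM for 1, 3 or 24 h and then stained with 1 µM DAF-2 for 10 min in the dark. After trypsinization, DAF-2 fluorescence was measured by flow cytometry and taken as fold versus untreated cells. At least three experiments.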

HeLa [14] = test: Induction of apoptosis in human HeLa cells pretreated with 10 uM Dexamethasone for 1 hr at 100 uM after 24 hrs by TUNEL assay
Outline: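 HeLa in DMEM/10% FCS, untreated or pretreated 1 h with listed inhibitor, then 100 µM agent (0.1% DMSO final) for 24 h. Pooled cells fixed in 1% paraformaldehyde (30 min, 4 °C), 70% EtOH (30 min, −20 °C); strand breaks labelled with TdT/fluorescein-BrdUTP (1 h, 37 °C), PI/RNase counterstain; flow cytometry, % apoptotic cells; ≥3 experiments.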

HeLa [15] = test: Induction of apoptosis in human HeLa cells assessed as increase caspase 3/7 activities at 100 uM after 12 hrs by FACS relative to control; outline: as §4
HeLa [16] = test: Induction of apoptosis in human HeLa cells assessed as increase p53 expression at 100 uM after 24 hrs by FACS
Outline: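 HeLa seeded at 5 × 10^5 cells/dish 48 h before, in DMEM with 10% FCS; medium renewed at 60% confluence, then 100 µM agent (0.1% DMSO final) for 0–24 h. Pooled floating and adherent cells fixed in 1% paraformaldehyde (15 min, 4 °C), permeabilized in 70% EtOH (30 min, 4 °C), then FITC-conjugated mouse anti-p53 mAb (1 h, 37 °C), PI/RNase counterstain; flow cytometry, % p53-positive cells; ≥3 experiments.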

HeLa [17] = test: Induction of apoptosis in human HeLa cells assessed as increase in intracellular glutathione-depleted cell population at 100 uM after 24 hrs by FACS
Outline: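 HeLa cells at 80% confluence got fresh medium and were exposed for 24 h. Adherent and floating cells were pooled, adjusted to (1-2) × 10^6/mL and stained with 25 µM CMF-DA for 30 min at 37 °C. After washing, flow cytometry scored the percentage of GSH-negative cells. At least three experiments.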

HeLa [18] = test: Cell cycle arrest in human HeLa cells pretreated with 10 uM Dexamethasone for 1 hr assessed as G1 phase accumulation at 100 uM after 24 hrs by FACS; outline: as §2
HeLa [19] = test: Cell cycle arrest in human HeLa cells assessed as S phase accumulation at 25 50 after 24 hrs by FACS; outline: as §3
HeLa [20] = test: Cell cycle arrest in human HeLa cells assessed as G2/M phase accumulation at 25 after 24 hrs by FACS; outline: as §3
HeLa [21] = test: Cell cycle arrest in human HeLa cells assessed as G2/M phase accumulation at 100 uM after 24 hrs by FACS; outline: as §3
HeLa [22] = test: Cell cycle arrest in human HeLa cells pretreated with 100 uM Boc-Asp(OMe)-fmk for 1 hr assessed as G1 phase accumulation at 100 uM after 24 hrs by FACS; outline: as §2

CCCCCCCCCCCCC/C=C(/C(=O)OC)[C@@H](O)C(C)=O [SECOKOTOMOLIDE A] was tested, and the Activity (HeLa [1]) was 23%, the Activity (HeLa [2]) was 47.7% and the Activity (HeLa [3]) was 47.7%. The Activity (HeLa [4]) was 61.2%, the Activity (HeLa [5]) was 61.2% and the Activity (HeLa [6]) was 51.3%. The “fold change (FC)” value (HeLa [7]) was 5.9, the Activity (HeLa [8]) was 42.4% and the Activity (HeLa [9]) was 25.7%. The Activity (HeLa [10]) was 40.9%, the Activity (HeLa [11]) was 33.8% and the Activity (HeLa [12]) was 14.4%. The “fold change (FC)” value (HeLa [13]) was 2.1, the Activity (HeLa [14]) was 55.3% and the “fold change (FC)” value (HeLa [15]) was 4.6. For the same compound, the Activity (HeLa [16]) was 28.8%, the Activity (HeLa [17]) was 98% and the Activity (HeLa [18]) was 53.9%. For the same compound, the Activity (HeLa [19]) was 20.3%, the Activity (HeLa [20]) was 28.7% and the Activity (HeLa [21]) was 31%. For the same compound, the Activity (HeLa [22]) was 60.6%.
